Experimental findings from ChEMBL document CHEMBL3627606, “Development of Novel, CNS Penetrant Positive Allosteric Modulators for the Metabotropic Glutamate Receptor Subtype 1 (mGlu1), Based on an N-(3-Chloro-4-(1,3-dioxoisoindolin-2-yl)phenyl)-3-methylfuran-2-carboxamide Scaffold, That Potentiate Wild Type and Mutant mGlu1 Receptors Found in …” (J Med Chem, 2015) are described below.

Data set [1] relates to Plasma. As to the kind of experiment: Fraction unbound in human plasma. In kind it is ADME, cell-free.
The subject of data set [2] is Plasma. Kind of data set: Fraction unbound in rat plasma. Type of data set: ADME, cell-free.
Another data set concerns the target Cytochrome P450 2D6 (Homo sapiens, UniProt P10635). Kind of data set: Inhibition of CYP2D6 in human liver microsomes by LC-MS/MS analysis. In kind it is ADME.
Another data set addresses Cytochrome P450 3A4 (Homo sapiens, UniProt P08684). As to the kind of experiment: Inhibition of CYP3A4 in human liver microsomes by LC-MS/MS analysis. In kind it is ADME.
A further data set deals with Mus musculus. As to the kind of experiment: Toxicity in C57BL/6 mouse assessed as seizure activity at 100 mg/kg, ip administered as single dose measured for 3 hrs. Type of data set: organism-based. The note with it: in vivo. In outline: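 Male C57Bl/6 mice (25−30 g) dosed ip in 10% Tween 80 at 10 mL/kg: the mGlu5 ago-PAM at 1 or 3 mg/kg, the mGlu1 PAMs at 100 mg/kg. Behaviour was monitored continuously for 3 h and scored on a modified Racine scale (0−5).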

The nature of data set [3]: Half life in Sprague-Dawley rat at 0.2 mg/kg, iv by LC-MS/MS analysis. To be noted: in vivo.
Data set [4] in a line: Plasma clearance in Sprague-Dawley rat at 0.2 mg/kg, iv by LC-MS/MS analysis.
Data set [5] can be described thus: Mean residence time in Sprague-Dawley rat at 0.2 mg/kg, iv by LC-MS/MS analysis. The note with it: in vivo.
Data set [6] is described as follows: Plasma concentration in Sprague-Dawley rat at 0.2 mg/kg, iv after 0.25 hrs by LC-MS/MS analysis.
The next data set has as its system Rattus norvegicus. As to the kind of experiment: Volume of distribution at steady state in Sprague-Dawley rat at 0.2 mg/kg, iv by LC-MS/MS analysis. To be noted: in vivo.
Data set [7] is described as follows: Drug concentration in Sprague-Dawley rat brain at 0.2 mg/kg, iv after 0.25 hrs by LC-MS/MS analysis. The note with it: read-out: Drug uptake.
Data set [8] in a line: Ratio of drug level in brain to plasma of Sprague-Dawley rat at 0.2 mg/kg, iv after 0.25 hrs by LC-MS/MS analysis. To be noted: read-out: BPR.
In data set [9] the target is T1, Metabotropic glutamate receptor 1 (Homo sapiens, UniProt Q13255). As to the kind of experiment: Positive allosteric modulation of human mGlu1 receptor in HEK293 cells assessed as potentiation of glutamate-induced calcium mobiliztion by Fluo-4AM dye based fluorescence analysis. The note with it: read-out: EC50. In kind it is functional, cell-based.
The target of data set [10] is T1, Metabotropic glutamate receptor 1. As to the kind of experiment: Positive allosteric modulation of human mGlu1 receptor in HEK293 cells assessed as potentiation of glutamate-induced calcium mobiliztion by Fluo-4AM dye based fluorescence analysis relative to glutamate. In kind it is functional, cell-based.
Target sequence in this assay (Q13255 19-1194 limits assumed): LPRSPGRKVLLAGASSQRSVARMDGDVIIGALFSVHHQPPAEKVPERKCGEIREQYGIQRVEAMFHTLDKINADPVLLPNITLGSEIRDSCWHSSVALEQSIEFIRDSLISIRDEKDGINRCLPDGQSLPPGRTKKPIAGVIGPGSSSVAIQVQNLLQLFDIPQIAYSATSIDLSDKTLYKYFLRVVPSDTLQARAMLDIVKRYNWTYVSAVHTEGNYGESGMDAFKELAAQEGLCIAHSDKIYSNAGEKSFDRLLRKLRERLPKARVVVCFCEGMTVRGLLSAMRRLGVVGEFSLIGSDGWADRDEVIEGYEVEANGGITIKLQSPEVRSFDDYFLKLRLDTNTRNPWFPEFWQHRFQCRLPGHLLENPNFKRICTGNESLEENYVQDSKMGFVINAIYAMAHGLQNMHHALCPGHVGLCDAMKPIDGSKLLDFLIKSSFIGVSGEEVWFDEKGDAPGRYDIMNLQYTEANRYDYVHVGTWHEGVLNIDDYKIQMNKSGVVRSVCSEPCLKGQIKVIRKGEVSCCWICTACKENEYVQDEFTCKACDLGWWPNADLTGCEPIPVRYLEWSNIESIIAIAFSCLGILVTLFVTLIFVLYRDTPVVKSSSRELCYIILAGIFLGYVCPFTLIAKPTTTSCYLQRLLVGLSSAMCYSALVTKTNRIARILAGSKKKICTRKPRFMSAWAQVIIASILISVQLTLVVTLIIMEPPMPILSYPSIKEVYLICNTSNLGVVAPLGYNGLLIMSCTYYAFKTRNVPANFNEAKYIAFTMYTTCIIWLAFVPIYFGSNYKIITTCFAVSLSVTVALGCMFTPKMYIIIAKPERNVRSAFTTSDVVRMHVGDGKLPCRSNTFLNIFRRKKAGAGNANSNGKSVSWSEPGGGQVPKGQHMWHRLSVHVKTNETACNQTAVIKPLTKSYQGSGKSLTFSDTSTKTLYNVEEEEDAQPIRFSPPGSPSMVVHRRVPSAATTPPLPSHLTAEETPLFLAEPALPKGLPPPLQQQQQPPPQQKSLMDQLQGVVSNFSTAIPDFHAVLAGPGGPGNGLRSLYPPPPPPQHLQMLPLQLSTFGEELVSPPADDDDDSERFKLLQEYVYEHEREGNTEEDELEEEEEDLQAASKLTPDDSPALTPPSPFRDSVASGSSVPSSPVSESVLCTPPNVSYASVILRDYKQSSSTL
Data set [11] has as its target T2, Metabotropic glutamate receptor 4 (Homo sapiens, UniProt Q14833). As to the kind of experiment: Positive allosteric modulation of human mGlu4 receptor assessed as potentiation of glutamate-induced calcium mobiliztion by cell based assay. To be noted: read-out: EC50. In kind it is functional.
Data set [12] addresses Metabotropic glutamate receptor 1 (Rattus norvegicus, UniProt P23385). As to the kind of experiment: Positive allosteric modulation of rat mGlu1 receptor assessed as potentiation of glutamate-induced calcium mobiliztion by cell based assay. In kind it is functional. The procedure, abridged: (§1)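 Rat mGlu1 WT calcium mobilization concentration-response curves. EC50 and % Glu Max were derived from the curves.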

For data set [13], the target named is Metabotropic glutamate receptor 1 (Rattus norvegicus) (UniProt P23385). Kind of data set: Positive allosteric modulation of rat mGlu1 receptor assessed as potentiation of glutamate-induced calcium mobiliztion by cell based assay relative to glutamate. Type of data set: functional. In outline:
as §1

Data set [14] concerns the target T1, Metabotropic glutamate receptor 1. As to the kind of experiment: Positive allosteric modulation of human mGlu1 receptor in HEK293 cells assessed as potentiation of glutamate-induced calcium mobiliztion at 10 uM by Fluo-4AM dye based fluorescence analysis. Type of data set: functional, cell-based.
Target sequence in this assay (Q13255 19-1194 limits assumed): as above
Data set [15] shares this target. Kind of data set: Agonist activity at human mGlu1 receptor in HEK293 cells assessed as calcium mobilization at 10 uM by Fluo-4AM dye based fluorescence analysis. In kind it is functional, cell-based.
Target sequence in this assay (Q13255 19-1194 limits assumed): as above
The target in data set [16] is Metabotropic glutamate receptor 2 (Homo sapiens) (UniProt Q14416). As to the kind of experiment: Positive allosteric modulation of mGlu2 receptor (unknown origin) assessed as potentiation of glutamate-induced response by cell-based assay. In outline:
(§2)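 Selectivity counterscreen at the other mGlu subtypes using the standard fold-shift paradigm. Compound was tested at 10 μM against the glutamate concentration-response curve, and the shift of that curve was read.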

Data set [17] addresses Metabotropic glutamate receptor 3 (Homo sapiens) (UniProt Q14832). As to the kind of experiment: Positive allosteric modulation of mGlu3 receptor (unknown origin) assessed as potentiation of glutamate-induced response by cell-based assay. In outline: as §2
Data set [18] deals with Metabotropic glutamate receptor 5 (Homo sapiens) (UniProt P41594). Kind of data set: Positive allosteric modulation of mGlu5 receptor (unknown origin) assessed as potentiation of glutamate-induced response by cell-based assay. In outline: as §2
Data set [19] addresses Metabotropic glutamate receptor 6 (Homo sapiens) (UniProt O15303). Kind of data set: Positive allosteric modulation of mGlu6 receptor (unknown origin) assessed as potentiation of glutamate-induced response by cell-based assay. The procedure, abridged:
as §2

Data set [20] deals with Metabotropic glutamate receptor 7 (Homo sapiens) (UniProt Q14831). Kind of data set: Positive allosteric modulation of mGlu7 receptor (unknown origin) assessed as potentiation of glutamate-induced response by cell-based assay. In outline:
as §2

Data set [21] deals with Metabotropic glutamate receptor 8 (Homo sapiens) (UniProt O00222). As to the kind of experiment: Positive allosteric modulation of mGlu8 receptor (unknown origin) assessed as potentiation of glutamate-induced response by cell-based assay. The procedure, abridged: as §2
Data set [22] in a line: Intrinsic clearance in human liver microsomes at 1 uM by LC-MS/MS analysis. Type of data set: ADME. The note with it: read-out: CLH.
The test system of data set [23] is Plasma. As to the kind of experiment: Metabolic stability in human plasma. Type of data set: ADME, cell-free. In outline:
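Compound incubated at 10 μM in rat or human plasma at 37 °C. Samples taken at 0 and 4 h were analysed by mass spectrometry for parent and metabolites.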

The target of another data set is T3, Cytochrome P450 1A2 (Homo sapiens, UniProt P05177).
T3 sequence (P05177 whole entry): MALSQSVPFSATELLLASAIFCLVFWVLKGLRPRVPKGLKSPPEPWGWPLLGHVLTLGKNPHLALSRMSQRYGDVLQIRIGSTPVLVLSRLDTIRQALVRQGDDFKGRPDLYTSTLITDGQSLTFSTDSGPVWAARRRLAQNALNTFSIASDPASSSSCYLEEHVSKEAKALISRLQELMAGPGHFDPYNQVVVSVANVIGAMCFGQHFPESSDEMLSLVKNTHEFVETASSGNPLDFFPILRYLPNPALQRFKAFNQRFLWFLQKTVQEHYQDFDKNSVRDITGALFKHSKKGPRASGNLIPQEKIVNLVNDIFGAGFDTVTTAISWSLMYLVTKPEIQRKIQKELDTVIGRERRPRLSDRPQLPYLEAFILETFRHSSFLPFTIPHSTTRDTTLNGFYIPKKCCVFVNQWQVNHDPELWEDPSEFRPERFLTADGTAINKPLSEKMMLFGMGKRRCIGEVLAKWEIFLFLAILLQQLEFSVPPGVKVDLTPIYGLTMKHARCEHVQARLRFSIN
As to the kind of experiment: Inhibition of CYP1A2 in human liver microsomes by LC-MS/MS analysis. Type of data set: ADME.

In the next data set the target is Cytochrome P450 2C9 (Homo sapiens, UniProt P11712). As to the kind of experiment: Inhibition of CYP2C9 in human liver microsomes by LC-MS/MS analysis. Type of data set: ADME.
The test system of another data set is Brain. As to the kind of experiment: Drug concentration in C57BL/6 mouse brain at 100 mg/kg, ip administered as single dose. The note with it: in vivo, read-out: Drug uptake. In kind it is ADME, organism-based.
Data set [24] concerns the target T2, Metabotropic glutamate receptor 4. As to the kind of experiment: Positive allosteric modulation of human mGlu4 receptor assessed as potentiation of glutamate-induced calcium mobiliztion by cell based assay relative to PHCCC.
Data set [25] concerns Plasma. Kind of data set: Metabolic stability in rat plasma. Type of data set: ADME, cell-free.

Sequence of Cytochrome P450 3A4 (P08684 whole entry): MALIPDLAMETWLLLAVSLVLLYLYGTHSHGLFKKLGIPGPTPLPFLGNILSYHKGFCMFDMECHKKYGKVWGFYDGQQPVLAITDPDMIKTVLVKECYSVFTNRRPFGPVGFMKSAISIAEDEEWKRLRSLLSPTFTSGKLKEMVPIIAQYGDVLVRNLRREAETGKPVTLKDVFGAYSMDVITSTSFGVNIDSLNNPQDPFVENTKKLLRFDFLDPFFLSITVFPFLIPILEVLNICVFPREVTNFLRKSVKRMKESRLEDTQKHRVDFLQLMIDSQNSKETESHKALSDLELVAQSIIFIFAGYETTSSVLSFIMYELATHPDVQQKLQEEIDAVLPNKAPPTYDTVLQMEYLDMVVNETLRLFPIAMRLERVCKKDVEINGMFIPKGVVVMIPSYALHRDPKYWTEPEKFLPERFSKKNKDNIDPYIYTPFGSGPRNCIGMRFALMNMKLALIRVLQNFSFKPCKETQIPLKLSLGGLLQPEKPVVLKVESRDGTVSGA
Sequence of Cytochrome P450 2D6 (P10635 whole entry): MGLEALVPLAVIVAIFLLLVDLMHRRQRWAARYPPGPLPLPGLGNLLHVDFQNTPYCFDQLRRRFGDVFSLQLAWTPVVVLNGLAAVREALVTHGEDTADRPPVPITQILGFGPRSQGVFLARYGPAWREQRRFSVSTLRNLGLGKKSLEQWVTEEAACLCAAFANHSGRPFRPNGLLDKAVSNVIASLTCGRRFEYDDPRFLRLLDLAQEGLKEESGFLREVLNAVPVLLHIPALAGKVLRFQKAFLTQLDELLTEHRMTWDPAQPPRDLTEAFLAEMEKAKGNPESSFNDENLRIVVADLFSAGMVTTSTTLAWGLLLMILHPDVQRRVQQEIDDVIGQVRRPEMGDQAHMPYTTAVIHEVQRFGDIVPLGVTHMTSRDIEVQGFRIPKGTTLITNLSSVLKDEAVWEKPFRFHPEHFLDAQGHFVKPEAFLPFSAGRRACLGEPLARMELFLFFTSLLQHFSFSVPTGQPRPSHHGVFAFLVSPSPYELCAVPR
Sequence of Metabotropic glutamate receptor 1 (Rattus norvegicus, UniProt P23385) (P23385 whole entry): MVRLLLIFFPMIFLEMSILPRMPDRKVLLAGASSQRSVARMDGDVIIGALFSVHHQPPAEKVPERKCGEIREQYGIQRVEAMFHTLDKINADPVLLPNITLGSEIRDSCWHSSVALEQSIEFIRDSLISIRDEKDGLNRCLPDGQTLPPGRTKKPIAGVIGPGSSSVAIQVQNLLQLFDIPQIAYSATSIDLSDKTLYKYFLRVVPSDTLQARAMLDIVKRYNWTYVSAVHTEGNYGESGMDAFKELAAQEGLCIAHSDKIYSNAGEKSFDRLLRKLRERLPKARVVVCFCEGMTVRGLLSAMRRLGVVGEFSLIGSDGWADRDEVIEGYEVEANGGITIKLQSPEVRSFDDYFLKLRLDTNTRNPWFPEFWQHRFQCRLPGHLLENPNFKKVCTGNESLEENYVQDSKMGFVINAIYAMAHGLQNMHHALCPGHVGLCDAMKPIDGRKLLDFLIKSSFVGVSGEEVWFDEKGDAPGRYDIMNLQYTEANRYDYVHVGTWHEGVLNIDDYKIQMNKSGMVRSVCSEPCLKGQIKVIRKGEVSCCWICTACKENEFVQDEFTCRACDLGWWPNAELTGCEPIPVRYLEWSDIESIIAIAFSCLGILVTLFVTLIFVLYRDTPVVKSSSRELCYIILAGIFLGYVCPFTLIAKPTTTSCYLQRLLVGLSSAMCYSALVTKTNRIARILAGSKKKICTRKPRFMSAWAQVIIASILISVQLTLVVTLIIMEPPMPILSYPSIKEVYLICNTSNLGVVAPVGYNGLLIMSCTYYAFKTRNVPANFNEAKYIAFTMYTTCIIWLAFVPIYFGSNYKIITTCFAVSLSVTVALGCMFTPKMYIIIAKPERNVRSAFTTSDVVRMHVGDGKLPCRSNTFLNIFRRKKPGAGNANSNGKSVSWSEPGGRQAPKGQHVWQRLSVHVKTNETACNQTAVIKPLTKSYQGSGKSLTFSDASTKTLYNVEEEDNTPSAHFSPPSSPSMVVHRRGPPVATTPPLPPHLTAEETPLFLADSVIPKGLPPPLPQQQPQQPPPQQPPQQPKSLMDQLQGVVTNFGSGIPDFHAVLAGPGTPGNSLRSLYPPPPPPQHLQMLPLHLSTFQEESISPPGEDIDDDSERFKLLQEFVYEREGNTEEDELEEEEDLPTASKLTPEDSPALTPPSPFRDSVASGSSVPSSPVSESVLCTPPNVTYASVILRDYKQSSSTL
T2 sequence (Q14833 whole entry): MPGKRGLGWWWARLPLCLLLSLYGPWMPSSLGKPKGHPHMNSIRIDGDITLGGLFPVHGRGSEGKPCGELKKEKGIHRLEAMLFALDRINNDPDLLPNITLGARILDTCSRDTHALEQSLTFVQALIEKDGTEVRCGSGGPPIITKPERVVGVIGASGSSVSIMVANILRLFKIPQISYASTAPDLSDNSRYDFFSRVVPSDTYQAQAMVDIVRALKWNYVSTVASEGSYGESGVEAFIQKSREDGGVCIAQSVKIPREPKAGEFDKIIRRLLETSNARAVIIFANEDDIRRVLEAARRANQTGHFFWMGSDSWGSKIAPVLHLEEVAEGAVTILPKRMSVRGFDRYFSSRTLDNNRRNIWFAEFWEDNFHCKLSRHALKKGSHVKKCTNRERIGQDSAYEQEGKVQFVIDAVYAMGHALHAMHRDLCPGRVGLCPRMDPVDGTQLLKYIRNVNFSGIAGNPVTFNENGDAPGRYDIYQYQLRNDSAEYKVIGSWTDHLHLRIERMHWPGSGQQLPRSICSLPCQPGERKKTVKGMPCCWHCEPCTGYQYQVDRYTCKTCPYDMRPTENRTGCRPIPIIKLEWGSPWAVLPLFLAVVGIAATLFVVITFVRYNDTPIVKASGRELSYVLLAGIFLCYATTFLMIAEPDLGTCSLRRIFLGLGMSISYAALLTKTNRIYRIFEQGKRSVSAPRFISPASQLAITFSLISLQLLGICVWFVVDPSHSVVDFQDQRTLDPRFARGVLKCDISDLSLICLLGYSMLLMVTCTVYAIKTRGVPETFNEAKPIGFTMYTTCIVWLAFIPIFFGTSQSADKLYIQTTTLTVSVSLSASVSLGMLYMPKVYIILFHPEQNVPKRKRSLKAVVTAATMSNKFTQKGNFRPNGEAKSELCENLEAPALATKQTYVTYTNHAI
Sequence of Cytochrome P450 2C9 (P11712 whole entry): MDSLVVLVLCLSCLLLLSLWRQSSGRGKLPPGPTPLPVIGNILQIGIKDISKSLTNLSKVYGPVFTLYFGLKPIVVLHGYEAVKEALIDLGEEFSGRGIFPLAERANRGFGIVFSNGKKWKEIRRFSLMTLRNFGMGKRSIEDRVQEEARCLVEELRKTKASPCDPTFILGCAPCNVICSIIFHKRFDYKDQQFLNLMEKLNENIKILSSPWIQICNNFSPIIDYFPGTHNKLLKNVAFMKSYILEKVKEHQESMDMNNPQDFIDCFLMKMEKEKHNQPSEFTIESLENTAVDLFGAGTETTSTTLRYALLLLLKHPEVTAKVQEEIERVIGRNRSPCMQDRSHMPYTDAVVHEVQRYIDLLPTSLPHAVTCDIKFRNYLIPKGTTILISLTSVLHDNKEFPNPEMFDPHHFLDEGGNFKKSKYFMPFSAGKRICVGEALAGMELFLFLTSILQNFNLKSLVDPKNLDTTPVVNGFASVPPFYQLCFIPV

With `O=C(Nc1nc(C(F)(F)F)co1)C1c2ccccc2Oc2ccccc21`, the Fu is 0.014 with Plasma [1] and 0.003 in the data set with Plasma [2]. Also, the IC50 against Cytochrome P450 2D6 and on Cytochrome P450 3A4 was > 30 µM throughout. The Activity entry with Mus musculus is given as “Non-toxic”. In data set [3], this molecule showed a half-life of 54 min. Further, the clearance in [4] came out at 35 mL/min/kg. The MRT in [5] is 50 min. Besides, the concentration at 0.25 h worked out at 276 ng/mL in data set [6] and 81 ng/mL in [7]. In the data set with Rattus norvegicus, this molecule returned a Vdss of 1.34 L/kg. The Kp at 0.25 h in data set [8] amounted to 0.29.

Regarding `Cc1ccoc1C(=O)Nc1ccc(N2C(=O)c3ccncc3C2=O)c(Cl)c1`, the EC50 in [9] was 0.0988 µM; in data set [11] it was > 10 µM; in [12], 0.113 µM. Also, the %max in data set [10] worked out at 94%; in [13], 115%; in [24], 18%. The fold change (FC) was 10.9 in data set [14]; < 2 in data set [16]; < 2 in data set [17]; < 2 in data set [18]; < 2 in data set [19]; < 2 in [20]. Also, the fold change (FC) in [21] is < 2. For the same molecule, the Activity is < 20% in [15] and “Non-toxic” with Mus musculus. For the same molecule, the CLint scaled at 1 µM in [22] was determined as 167 mL/min/kg. For the same molecule, in the data set with Plasma [2], the Fu worked out at 0.03. The Stability entry with Plasma [23] is on record as “Unstable”. For the same molecule, the IC50 against Cytochrome P450 1A2, at Cytochrome P450 2C9, against Cytochrome P450 2D6 and against Cytochrome P450 3A4 was > 30 µM each time. Moreover, the concentration in the data set with Brain worked out at 2520 nM. In addition, in data set [3], the half-life was found to be 5.38 min. The clearance in data set [4] was found to be 382 mL/min/kg. This molecule gave an MRT in [5] of 7.85 min. The concentration at 0.25 h in [6] stood at 12.5 ng/mL; in data set [7], 35.2 ng/mL. The Vdss in the data set on Rattus norvegicus was determined as 3 L/kg. Also, the Kp at 0.25 h in data set [8] is 2.81.

As to `O=C(Nc1ccc(N2C(=O)c3cccc(Cl)c3C2=O)c(Cl)c1)c1ncccc1Cl`, the EC50 was found to be 0.39 µM in data set [9] (hek293) and 0.356 µM in data set [12]. The Stability result with Plasma [23] and in the data set with Plasma [25] was “Unstable” throughout. For the same molecule, the IC50 against Cytochrome P450 1A2, on Cytochrome P450 2C9, at Cytochrome P450 2D6 and against Cytochrome P450 3A4 was > 30 µM throughout. For the same molecule, the values for the concentration at 0.25 h in data set [6] and in data set [7] were 336 ng/mL and 284 ng/mL, respectively.
